Data on 28 compounds can be found in ChEMBL document CHEMBL2203109, “3-Phenyl substituted 6,7-dimethoxyisoquinoline derivatives as FtsZ-targeting antibacterial agents” (Bioorg Med Chem, 2012).

For orientation: MIC90 means the lowest concentration that inhibits either 90% of growth or 90% of the strains tested, depending on the study. The term residual activity denotes the signal under treatment as a percentage of the control signal.

Data set [1] deals with Enterococcus faecalis. Kind of data set: Antibacterial activity against log-phase vancomycin-resistant Enterococcus faecalis ATCC 51575 assessed as growth inhibition after 24 hrs by broth microdilution method. Particulars: ATCC 51575, 24 h. Format: functional. In a few lines: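 CLSI broth microdilution in brain–heart infusion broth; log-phase bacteria at 10^5 CFU/mL, two-fold serial dilutions 64 to 0.031 μg/mL; 24 h aerobic incubation at 37 °C; OD600 read-out; MIC taken as lowest concentration inhibiting growth ≥90%.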

In data set [2] the test system is Staphylococcus aureus. In words: Antibacterial activity against log-phase methicillin-sensitive Staphylococcus aureus 8325-4 assessed as growth inhibition after 24 hrs by broth microdilution method. In kind it is functional. Particulars: 8325-4, 24 h. In a few lines: (§1)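 CLSI broth microdilution. Log-phase bacteria at 10^5 CFU/mL with two-fold serial dilutions (64 to 0.031 μg/mL). S. aureus tested in cation-adjusted Mueller-Hinton broth; E. faecalis in brain–heart infusion broth. Aerobic incubation 24 h at 37 °C. OD600 read; MIC is the lowest concentration giving ≥90% growth inhibition.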

In data set [3] the test system is Enterococcus faecalis. Kind of data set: Antibacterial activity against log-phase vancomycin-sensitive Enterococcus faecalis ATCC 19433 assessed as growth inhibition after 24 hrs by broth microdilution method. Format: functional. The conditions noted are these: ATCC 19433, 24 h. In a few lines:
as §1

Data set [4] concerns Staphylococcus aureus. Kind of data set: Antibacterial activity against log-phase methicillin-resistant Staphylococcus aureus ATCC 33591 assessed as growth inhibition after 24 hrs by broth microdilution method. Format: functional. Particulars: ATCC 33591, 24 h. In a few lines: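 CLSI broth microdilution; 10^5 CFU/mL log-phase bacteria in cation-adjusted Mueller-Hinton broth with 2% NaCl, two-fold serial dilutions from 64 to 0.031 μg/mL; aerobic incubation 24 h at 37 °C; growth read as OD600; MIC = lowest concentration giving ≥90% growth inhibition.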
A general note: Dilution methods test growth across graded concentrations, often in twofold steps.

Data set [5] has as its target T1, Cell division protein FtsZ (Staphylococcus aureus) (UniProt P0A031).
T1 sequence (whole entry): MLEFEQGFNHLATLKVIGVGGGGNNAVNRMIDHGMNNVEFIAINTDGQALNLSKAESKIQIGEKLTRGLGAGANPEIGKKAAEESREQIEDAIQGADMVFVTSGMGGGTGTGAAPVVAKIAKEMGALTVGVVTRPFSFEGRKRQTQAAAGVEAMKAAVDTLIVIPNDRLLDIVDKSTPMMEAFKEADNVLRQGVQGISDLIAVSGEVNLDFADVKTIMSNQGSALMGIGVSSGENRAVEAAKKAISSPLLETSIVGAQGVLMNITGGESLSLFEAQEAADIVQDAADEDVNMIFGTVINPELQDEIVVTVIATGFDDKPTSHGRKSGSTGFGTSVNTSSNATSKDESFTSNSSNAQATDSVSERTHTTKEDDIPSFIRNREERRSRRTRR
In words: Induction of Staphylococcus aureus FtsZ polymerization at 40 ug/ml measured for 60 mins by microtiter plate-based light scattering assay. In a few lines: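 Turbidity assay. 10 μM SaFtsZ plus compound (0–40 μg/mL) in 50 mM Tris HCl pH 7.4, 50 mM KCl, 2 mM magnesium acetate, 5 mM CaCl2, pre-equilibrated 10 min at room temperature. Started by adding 1 mM GTP or FtsZ; A340 followed for 60 min at 25 °C. For polymer stability, 1 mM GDP added mid-run.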

For data set [6], the target named is T1, Cell division protein FtsZ (Staphylococcus aureus). In words: Residual Staphylococcus aureus GTPase activity assessed as inorganic phosphate release upon GTP hydrolysis at 40 ug/ml preincubated for 10 mins before substrate addition measured after 2 hrs by malachite green based colorimetric analysis.
Data set [7] deals with HEK293. Kind of data set: Cytotoxicity against human HEK293 cells at 10 uM after 4 days by MTT assay. In kind it is cell-based. The conditions noted are these: hek293, 96 h. In a few lines: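 MTT assay. HEK293 or MDCK cells kept at 37 °C, 5% CO2 in DMEM, seeded at 1500 cells per well. Continuous 4-day exposure to varying drug concentrations in triplicate wells, with a drug-free control. MTT read at end of day 4; IC50 determined.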
For orientation: Formazan colour is commonly taken as a measure of viable cells.

Converted amounts (≈) assume the structure as drawn. The source made the active and inactive calls. No cut-off for these calls is given here. Where only a bound is given, the exact number is not on record here.

On to `COc1cc(-c2cc3cc(OC)c(OC)c(OC)c3c(C)[n+]2C)cc(-c2ccc(-c3ccccc3)cc2)c1OC.[I-]`, for which the results for the MIC90 in data set [1] and in data set [2] were 4 mg/L and 1 mg/L, respectively.
As for `COc1cc2cc(-c3cccc(-c4ccccc4)c3)[n+](C)c(N(C)C)c2cc1OC.[I-]`, the MIC90 in data set [1] was determined as 64 mg/L; in data set [3], 64 mg/L; in data set [4], 32 mg/L; in data set [2] it was 8 mg/L.
On to `CN(C)[C@@H]1C(O)=C(C(N)=O)C(=O)[C@@]2(O)C(O)=C3C(=O)c4c(O)cccc4[C@@](C)(O)[C@H]3C[C@@H]12` [TETRACYCLINE], for which the MIC90 in data set [1] was > 64 mg/L; in data set [3], 0.5 mg/L (≈ 1.13 µM); in data set [4], 64 mg/L (≈ 144 µM); in data set [2], 0.06 mg/L (≈ 0.135 µM).
Turning to `COc1cc(-c2cc3cc(OC)c(OC)c(OC)c3c(C)n2)cc(-c2ccc(-c3ccccc3)cc2)c1OC`, the MIC90 in data set [1], in data set [3], in data set [4] and in data set [2] was > 64 mg/L in each case.
As to `C[n+]1cc2c3c(ccc2c2ccc4cc5c(cc4c21)OCO5)OCO3` [SANGUINARIUM], the MIC90 in data set [1] was 16 mg/L; in data set [3], 8 mg/L; in data set [4] it was 2 mg/L; in data set [2], 2 mg/L.
As for `COc1cc2cc(-c3cccc(-c4ccccc4)c3)nc(N(C)C)c2cc1OC`, the MIC90 in data set [1], in data set [3], in data set [4] and in data set [2] was > 64 mg/L throughout.
Consider `COc1cc2cc(-c3cccc(-c4ccccc4)c3)[n+](C)cc2cc1OC.[I-]`, for which the MIC90 is > 64 mg/L in data set [1], > 64 mg/L in data set [3], 64 mg/L in data set [4] and 16 mg/L in data set [2].
On to `COc1ccc2c(c[n+](C)c3c4cc5c(cc4ccc23)OCO5)c1OC` [CHELERYTHRINE], for which the MIC90 in data set [1] was found to be 32 mg/L; in data set [3] it was 32 mg/L; in data set [4], 4 mg/L; in data set [2], 4 mg/L.
As to `COc1cc2cc(-c3cccc(-c4ccccc4)c3)nc(C#N)c2cc1OC`, the MIC90 in data set [1], in data set [3], in data set [4] and in data set [2] was > 64 mg/L throughout.
Consider `COc1cc2cc(-c3cccc(C(C)(C)C)c3)nc(C)c2cc1OC`, for which the outcome in data set [5] was inactive. In addition, the MIC90 in data set [1], in data set [3], in data set [4] and in data set [2] was > 64 mg/L in each case.
Take `CN[C@H](CC(C)C)C(=O)N[C@H]1C(=O)N[C@@H](CC(N)=O)C(=O)N[C@H]2C(=O)N[C@H]3C(=O)N[C@H](C(=O)N[C@H](C(=O)O)c4cc(O)cc(O)c4-c4cc3ccc4O)[C@H](O)c3ccc(c(Cl)c3)Oc3cc2cc(c3O[C@@H]2O[C@H](CO)[C@@H](O)[C@H](O)[C@H]2O[C@H]2C[C@](C)(N)[C@H](O)[C@H](C)O2)Oc2ccc(cc2Cl)[C@H]1O` [VANCOMYCIN]: the result in data set [5] was inactive. The MIC90 in data set [1] is > 64 mg/L; in data set [3], 1 mg/L (≈ 0.69 µM); in data set [4] it was 2 mg/L (≈ 1.38 µM); in data set [2], 1 mg/L (≈ 0.69 µM). In addition, in data set [6], the residual activity is 99.7%.
As to `COc1cc2cc(-c3cccc(-c4ccc(-c5ccccc5)cc4)c3)nc(C)c2cc1OC`, the MIC90 in data set [1], in data set [3], in data set [4] and in data set [2] was > 64 mg/L in each case.
`COc1cc2cc(-c3cccc(-c4ccccc4)c3)nc(CCN)c2cc1OC`: the MIC90 is > 64 mg/L in data set [1], 16 mg/L (≈ 41.6 µM) in data set [3], 4 mg/L (≈ 10.4 µM) in data set [4] and 4 mg/L (≈ 10.4 µM) in data set [2].
With `COc1cc2cc(-c3cccc(-c4ccc(C(C)(C)C)cc4)c3)nc(CN=C(N)N)c2cc1OC`, the Activity entry in data set [7] was “Non-toxic”. The MIC90 in data set [1] was 16 mg/L (≈ 34.1 µM); in data set [3], 8 mg/L (≈ 17.1 µM); in data set [4], 4 mg/L (≈ 8.54 µM); in data set [2] it was 4 mg/L (≈ 8.54 µM).
Take `COc1cc2cc(-c3cccc(-c4ccccc4)c3)[n+](C)c(C)c2cc1OC.[I-]`: the MIC90 in data set [1] is > 64 mg/L; in data set [3] it was > 64 mg/L; in data set [4], 32 mg/L; in data set [2], 16 mg/L.
Regarding `COc1ccc2cc3[n+](cc2c1OC)CCc1cc2c(cc1-3)OCO2` [BERBERINE], the outcome in data set [5] was inactive. The MIC90 in data set [1], in data set [3], in data set [4] and in data set [2] was > 64 mg/L in each case.
`COc1cc2cnc(-c3cccc(-c4ccccc4)c3)cc2cc1OC`: the MIC90 in data set [1], in data set [3], in data set [4] and in data set [2] was > 64 mg/L throughout.
Regarding `COc1cc2cc(-c3cccc(-c4ccccc4)c3)[n+](C)c(C)c2c(OC)c1OC.[I-]`, the MIC90 in data set [1] is 32 mg/L; in data set [3] it was 32 mg/L; in data set [4], 8 mg/L; in data set [2] it was 8 mg/L.
As to `CC[C@H]1OC(=O)[C@H](C)[C@@H](O[C@H]2C[C@@](C)(OC)[C@@H](O)[C@H](C)O2)[C@H](C)[C@@H](O[C@@H]2O[C@H](C)C[C@H](N(C)C)[C@H]2O)[C@](C)(O)C[C@@H](C)C(=O)[C@H](C)[C@@H](O)[C@]1(C)O` [ERYTHROMYCIN], the MIC90 in data set [1] is > 64 mg/L; in data set [3], 1 mg/L (≈ 1.36 µM); in data set [4], > 64 mg/L; in data set [2], 0.1 mg/L (≈ 0.136 µM).
With `COc1cc2cc(-c3cccc(C(C)(C)C)c3)nc(CN)c2cc1OC`, in data set [7], the Activity result is “Non-toxic”. Also, the MIC90 in data set [1] came out at 32 mg/L (≈ 91.3 µM); in data set [3], 32 mg/L (≈ 91.3 µM); in data set [4], 8 mg/L (≈ 22.8 µM); in data set [2] it was 4 mg/L (≈ 11.4 µM).
For `COc1cc2cc(-c3cccc(-c4ccc(C(C)(C)C)cc4)c3)nc(C)c2cc1OC`, in data set [5], the result was inactive. The MIC90 in data set [1], in data set [3], in data set [4] and in data set [2] was > 64 mg/L in each case.
As for `COc1cc2cc(-c3cccc(-c4ccccc4)c3)nc(C)c2c(OC)c1OC`, the MIC90 in data set [1], in data set [3], in data set [4] and in data set [2] was > 64 mg/L throughout.
Turning to `COc1cc2cc(-c3cccc(-c4ccccc4)c3)nc(CN=C(N)N)c2cc1OC`, the Activity entry in data set [7] is given as “Non-toxic”. Also, the MIC90 in data set [1] turned out to be 8 mg/L (≈ 19.4 µM); in data set [3] it was 8 mg/L (≈ 19.4 µM); in data set [4], 2 mg/L (≈ 4.85 µM); in data set [2] it was 2 mg/L (≈ 4.85 µM).
As to `Cc1onc(-c2ccccc2)c1C(=O)N[C@@H]1C(=O)N2[C@@H]1SC(C)(C)[C@@H]2C(=O)O` [OXACILLIN], the MIC90 in data set [1] was > 64 mg/L; in data set [3], 8 mg/L (≈ 19.9 µM); in data set [4], > 64 mg/L; in data set [2], 0.06 mg/L (≈ 0.149 µM).
For the compound `CNc1nc(-c2cccc(-c3ccccc3)c2)cc2cc(OC)c(OC)cc12`, the MIC90 in data set [1], in data set [3], in data set [4] and in data set [2] was > 64 mg/L throughout.
Take `COc1cc2cc(-c3cccc(-c4ccccc4)c3)nc(C)c2cc1OC`: the MIC90 in data set [1], in data set [3], in data set [4] and in data set [2] was > 64 mg/L throughout.
For the compound `COc1cc2cc(-c3cccc(C(C)(C)C)c3)[n+](C)c(C)c2cc1OC.[I-]`, the MIC90 in data set [1] is 64 mg/L; in data set [3], 64 mg/L; in data set [4], 16 mg/L; in data set [2] it was 16 mg/L.
In the case of `CCC[C@@H]1C[C@@H](C(=O)N[C@@H]([C@H]2O[C@H](SC)[C@H](O)[C@@H](O)[C@H]2O)[C@H](C)Cl)N(C)C1` [CLINDAMYCIN], the MIC90 in data set [1] is > 64 mg/L; in data set [3], 2 mg/L (≈ 4.71 µM); in data set [4] it was > 64 mg/L; in data set [2], 0.03 mg/L (≈ 0.0706 µM).
